# Measurements gathered from unrelated publications.
# Each line is one published result; the experiments were not run side by side.
# ache: Acetylcholinesterase (ache, Electrophorus electricus, UniProt O42275)
# RPS6KB2: Ribosomal protein S6 kinase beta-2 (RPS6KB2, Homo sapiens, UniProt Q9UBS0)
# STK17B: Serine/threonine-protein kinase 17B (STK17B, Homo sapiens, UniProt O94768)
# MAP3K21: Mitogen-activated protein kinase kinase kinase 21 (MAP3K21, Homo sapiens, UniProt Q5TCX8)
# STK32A: Serine/threonine-protein kinase 32A (STK32A, Homo sapiens, UniProt Q8WU08)
SMILES,target,test,system,setting,endpoint,result
COc1cc2c(cc1OC)C(=O)N(Cc1ccc(F)nc1)C2,ache,"enzyme activity, inhibitor",,1 µM,inhibition,-1.57%
CC(C)(C)c1nc2c(s1)c1nc(N)ncc1c1ccc(NS(=O)(=O)c3c(F)cccc3F)c(F)c12,RPS6KB2,"enzyme activity, inhibitor, radiometric",,1 µM,remaining activity,90%
O=C(NCCCNc1nc(Nc2cccc(NC(=O)N3CCCC3)c2)ncc1C1CC1)C1CCC1,STK17B,"enzyme activity, inhibitor, radiometric",,1 µM,remaining activity,3%
COc1cc2c(cc1OC)C(=O)N(Cc1ccc(-c3cccs3)nc1)C2,ache,"enzyme activity, inhibitor",,1 µM,inhibition,-4.2%
Cc1nn(CC(F)(F)F)cc1Nc1ncc(C2CC2)c(NCc2ccc(S(N)(=O)=O)cc2)n1,STK17B,"enzyme activity, inhibitor, radiometric",,1 µM,remaining activity,88%
FC(F)(F)Oc1cccc(-c2cnc3ccc(-c4ccncc4)nn23)c1,"Mitogen-activated protein kinase kinase kinase kinase 3 (MAP4K3, Homo sapiens, UniProt Q8IVH8)","enzyme activity, inhibitor, radiometric",,5 µM,activity vs control,39%
NS(=O)(=O)c1ccc(CNc2nc(Nc3cccc(CN4CCOCC4)c3)ncc2C2CC2)cc1,STK17B,"enzyme activity, inhibitor, radiometric",,1 µM,remaining activity,84%
CC(C)(O)[C@H]1CC[C@H](Nc2ccc3ncc(-c4cccc(C(F)(F)F)c4)n3n2)CC1,RPS6KB2,"enzyme activity, inhibitor",,1 µM,remaining activity,82.3%
COc1cc2c(cc1OC)C(=O)N(CC1CCN(Cc3ccsc3)CC1)C2,ache,"enzyme activity, inhibitor",,1 µM,inhibition,13.9%
Cc1ccc(C(=O)NCc2ccsc2)cc1C#Cc1cn(C(C)C)c2ncnc(N)c12,MAP3K21,"enzyme activity, inhibitor",,1 µM,activity vs control,81%
Cn1c2c(Cl)c(Cl)ccc2c2cc[nH]c(=O)c21,STK32A,"thermal stability, DSF",,10 µM,ΔTm,-0.4 °C
COC(=O)C(C)Oc1ccc2c(C)cc(=O)oc2c1 (stereo not drawn),"Aldehyde dehydrogenase 1A1 (ALDH1A1, Homo sapiens, UniProt P00352, N121S)","enzyme activity, inhibitor, absorbance",,10 µM,remaining activity,82.8%
COc1nccc(CN2Cc3cc(OC)c(OC)cc3C2=O)n1,ache,"enzyme activity, inhibitor",,1 µM,inhibition,-0.39%
c1cc(CN2CCOCC2)cc(Nc2ncc(C3CC3)c(NCCc3c[nH]cn3)n2)c1,STK17B,"enzyme activity, inhibitor, radiometric",,1 µM,remaining activity,14%
COc1cc2c(cc1OC)C(=O)N(Cc1cnc3c(c1)OCCN3C)C2,ache,"enzyme activity, inhibitor",,1 µM,inhibition,1.71%
NS(=O)(=O)c1ccc(CNc2ccnc(Nc3cccc(CN4CCOCC4)c3)n2)cc1,STK17B,"enzyme activity, inhibitor, radiometric",,1 µM,remaining activity,96%
CCc1cc(/C(C)=N/OCc2ccc(C3CCCCC3)c(C(F)(F)F)c2)ccc1CN1CC(C(=O)O)C1,"Sphingosine 1-phosphate receptor 1 (S1PR1, Homo sapiens, UniProt P21453)","calcium signal, agonist, fluorescence",HUVEC,,Emax,85%
Cc1nn(CC(F)(F)F)cc1Nc1ncc(Br)c(NCc2ccc(S(N)(=O)=O)cc2)n1,STK17B,"enzyme activity, inhibitor, radiometric",,1 µM,remaining activity,47%
Cn1c2c(c3ccc(Cl)c(Cl)c31)C(C#N)C1(CCCC1)NC2=O (stereo not drawn),STK32A,"thermal stability, DSF",,10 µM,ΔTm,-0.2 °C
O=C(Nc1cccc(Nc2ncc(Br)c(NCCc3cnc[nH]3)n2)c1)N1CCCC1,STK17B,"enzyme activity, inhibitor, radiometric",,1 µM,remaining activity,1%
O[C@@H]1[C@H](O)CO[C@H]1n1cnc2c(NCc3cccc(Cl)c3)ncnc21,"Adenosine receptor A1 (ADORA1, Homo sapiens, UniProt P30542)","ligand displacement, radioligand",,"10 µM, cell membranes",inhibition,35%
COc1cc2c(cc1OC)C(=O)N(CC1CCN(Cc3ccccn3)CC1)C2,ache,"enzyme activity, inhibitor",,1 µM,inhibition,8.01%
CC(C)(C)c1nc(-c2cccc(NS(=O)(=O)c3c(F)cccc3F)c2F)c(-c2ccnc(N)n2)s1,MAP3K21,"enzyme activity, inhibitor, radiometric",,1 µM,remaining activity,92%
COc1cc2c(cc1OC)C(=O)N(Cc1cccnc1)C2,ache,"enzyme activity, inhibitor",,1 µM,inhibition,0.13%
O=C(NCCCNc1ccnc(Nc2cccc(NC(=O)N3CCCC3)c2)n1)C1CCC1,STK17B,"enzyme activity, inhibitor, radiometric",,1 µM,remaining activity,17%
Cn1c2c(c3ccc(Cl)c(Cl)c31)C(C#N)C(C)(C)NC2=O (stereo not drawn),STK32A,"thermal stability, DSF",,10 µM,ΔTm,-0.1 °C
CCCOc1ccc(OC)c(F)c1C(=O)c1ccc(C(=O)N[C@@H]2CNC[C@H]2NC(=O)c2ccc3[nH]ncc3c2)cc1,"RAC-gamma serine/threonine-protein kinase (AKT3, Homo sapiens, UniProt Q9Y243)","enzyme activity, inhibitor",,0.1 µM,remaining activity,88%
